Drug uptake and Drug excretion data for 1 compound are collected here from ChEMBL document CHEMBL4350999, “Enhanced tumor retention of NTSR1-targeted agents by employing a hydrophilic cysteine cathepsin inhibitor” (Eur J Med Chem, 2019).

The nature of series [1]: Drug uptake in SCID mouse xenografted with human HT-29 cells assessed as tumour retention using 177Lu labelled compound at 0.37 MBq/mouse, iv co-treated with D-lysine at 40 mg/kg measured at 24 hrs by gamma counter analysis. The series is classed as ADME, organism-based. To be noted: in vivo. An outline of the steps: (§1)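 Female SCID mice bearing s.c. flank HT-29 xenografts (5 × 10^6 cells in Matrigel, ~80 mm3). Given 10 μCi (0.37 MBq) 177Lu conjugate i.v. by tail vein; groups sacrificed at 4, 24, 72 h. Tissues weighed and gamma-counted as %ID/g, excretion as %ID; n = 5, mean ± SD. Blocking arms: colchicine 1 mg/kg i.p. beforehand, or D-lysine 40 mg/kg co-injected.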

Series [2] is described as follows: Drug uptake in blood of SCID mouse xenografted with human HT-29 cells pretreated for 1 hr with colchicine at 1 mg/kg, ip followed by 177Lu labelled compound at 0.37 MBq/mouse, iv measured at 24 hrs by gamma counter analysis. In kind it is ADME, organism-based. To be noted: in vivo. An outline of the steps: as §1
Background: In xenograft studies the graft and the host belong to different species.

Series [3] in a line: Drug retention in tumor of mouse xenografted with human HT-29 cells assessed as tissue-conjugate adduct formation at 29.6 MBq co-treated with D-lysine at 40 mg/kg measured after 72 hrs using 177Lu labelled compound by SDS-PAGE analysis. In kind it is ADME, organism-based, Neoplasm. The note with it: in vivo.
Series [4] is described as follows: Drug retention in tumor lysates of mouse xenografted with human HT-29 cells assessed as macromolecule associated radioactivity at 29.6 MBq co-treated with D-lysine measured after 72 hrs using 177Lu labelled compound by gamma counter analysis relative to control. The series is classed as ADME, tissue-based, Neoplasm. The note with it: in vivo.
Series [5] can be described thus: Drug retention in liver lysates of mouse xenografted with human HT-29 cells assessed as macromolecule associated radioactivity at 29.6 MBq measured after 72 hrs using 177Lu labelled compound by gamma counter analysis relative to control. The series is classed as ADME, tissue-based. The note with it: in vivo. A digest of the protocol: (§2)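 HT-29 xenograft mice given 800 μCi (29.6 MBq) 177Lu conjugate i.v. and killed at 72 h. Tumor, liver and kidney homogenized in RIPA with protease inhibitor and supernatants run on SDS-PAGE autoradiography. Other supernatant aliquots filtered through 10 kDa MWCO devices to give the % macromolecule-associated radioactivity; n = 3.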

A short description of series [6]: Drug uptake in stomach of SCID mouse xenografted with human HT-29 cells using 177Lu labelled compound at 0.37 MBq/mouse, iv co-treated with D-lysine at 40 mg/kg measured at 24 hrs by gamma counter analysis. In kind it is ADME, organism-based. To be noted: in vivo. A digest of the protocol: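 HT-29 s.c. xenografts in female SCID mice. 177Lu conjugate given i.v. by tail vein at 10 μCi (0.37 MBq)/mouse, co-injected with D-lysine 40 mg/kg. Tissues were taken at 24 h, weighed and gamma counted. Uptake expressed as %ID/g (n = 5, mean ± SD); tumor-to-tissue ratios derived from these values.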

The nature of series [7]: Drug uptake in bone of SCID mouse xenografted with human HT-29 cells pretreated for 1 hr with colchicine at 1 mg/kg, ip followed by 177Lu labelled compound at 0.37 MBq/mouse, iv measured at 24 hrs by gamma counter analysis. In kind it is ADME, organism-based, Bone element. To be noted: in vivo. An outline of the steps: (§3)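 HT-29 flank xenografts in female SCID mice (5 × 10^6 cells in Matrigel, about 80 mm3). Colchicine 1 mg/kg was given i.p. before a tail-vein injection of 10 μCi (0.37 MBq) of purified 177Lu-conjugate. Tissues were taken at 24 h, weighed and gamma-counted as %ID/g; mean ± SD, n = 5.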

Series [8] is described as follows: Drug retention in human HT-29 cells assessed as increase in mean fluorescence intensity at 5 uM incubated for 2 hrs and measured at 2 to 4 hrs using natEu labelled compound by lysotracker green staining based confocal microscopic analysis. The series is classed as ADME, cell-based. To be noted: ht-29, 2 h. A digest of the protocol:
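HT-29 cells (1.25 × 10^5/well) loaded with natEu conjugate (5 μM), washed, then chased in fresh medium up to 24 h. Lysotracker Green (100 nM) applied 2 h before each read; cells fixed and imaged confocally at 405/488 nm. Per-cell mean fluorescence and Lysotracker co-localization quantified.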

The nature of series [9]: Drug excretion in SCID mouse xenografted with human HT-29 cells pretreated for 1 hr with colchicine at 1 mg/kg, ip followed by 177Lu labelled compound at 0.37 MBq/mouse, iv measured at 24 hrs by gamma counter analysis. The series is classed as ADME, organism-based. The note with it: in vivo. An outline of the steps:
as §1

The nature of series [10]: Drug uptake in kidney of SCID mouse xenografted with human HT-29 cells pretreated for 1 hr with colchicine at 1 mg/kg, ip followed by 177Lu labelled compound at 0.37 MBq/mouse, iv measured at 24 hrs by gamma counter analysis. The series is classed as ADME, organism-based. The note with it: in vivo. A digest of the protocol:
as §3

The nature of series [11]: Drug retention in kidney lysates of mouse xenografted with human HT-29 cells assessed as macromolecule associated radioactivity at 29.6 MBq co-treated with D-lysine measured after 72 hrs using 177Lu labelled compound by gamma conter analysis relative to control. To be noted: in vivo. In kind it is ADME, tissue-based.
The nature of series [12]: Drug retention in tumor lysates of mouse xenografted with human HT-29 cells assessed as macromolecule associated radioactivity at 29.6 MBq measured after 72 hrs using 177Lu labelled compound by gamma counter analysis relative to control. To be noted: in vivo. In kind it is ADME, tissue-based, Neoplasm. A digest of the protocol:
as §2

Take `Cc1cc(O)cc(C)c1C[C@H](NC(=O)[C@@H]1CCCN1C(=O)[C@H](CCCNC(=N)N)NC(=O)[C@H](CCCNC(=N)N)N(C)C(=O)[C@@H]1CCCN1C(=O)[C@H](CCCCN)NC(=O)[C@@H](CO)NC(=O)[C@@H](CO)NC(=O)[C@@H](CO)NC(=O)[C@H](Cc1cn(CCNC(=O)[C@H](CCCNC(=N)N)NC(=O)[C@H](CC(C)C)NC(=O)C2OC2C(=O)O)nn1)NC(=O)CN1CCN(CC(=O)O)CCN(CC(=O)O)CCN(CC(=O)O)CC1)C(=O)N[C@H](C(=O)N[C@@H](CC(C)C)C(=O)O)C(C)(C)C` (some centres not stated): the Drug uptake was 6 % ID/g in series [1]; 0.06 % ID/g in series [2]; “Active” in series [3]; 80% in series [4]; 80% in [5]; 0.21 % ID/g in [6]. Besides, the Drug uptake was 0.36 % ID/g in series [7]; “Not Active” in series [8]; 26 % ID/g in series [10]; 80% in series [11]; 80% in [12]. For the same compound, the Drug excretion in [9] is on record as 85 %ID.
